{"source": "paper PMC6512341", "about": "(ACS chemical neuroscience, 2018)", "key": {"[1]": {"test_system": "MDCK-MDR1 cell line", "experiment": "Permeability studies in MDCK-MDR1 cells", "assay_type": "in vitro ADME", "settings": "MDCK-MDR1 cell line"}, "[2]": {"test_system": "MDR1 (P-gp)", "experiment": "Permeability studies in MDCK-MDR1 cells", "assay_type": "in vitro ADME", "settings": "dog, MDCK-MDR1, efflux ratio, MDCK-MDR1 cell line"}, "[3]": {"test_system": "MDR1", "experiment": "Permeability studies in MDCK-MDR1 cells", "assay_type": "in vitro ADME", "settings": "dog, MDCK-MDR1"}, "[4]": {"test_system": "acetylated α-tubulin", "experiment": "α-Tubulin acetylation studies in HEK293 cells", "assay_type": "cell-based", "settings": "tested at 0.01, 0.1, 1, and 10 μM", "procedure,_shortened": "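HEK293 cells plated 24 h ahead and treated at 70% confluency with 10 nM–10 µM. Lysed in MPER with protease inhibitors; 2 µg protein boiled, run on 12% gel, transferred to PVDF. Blocked in 5% milk/TBST; anti-acetyl-tubulin 1:3000 overnight at 4 °C, then HRP secondary 1:5000; ECL. Reprobed for total α-tubulin at 1:1000. Densitometric ratio normalized to 10 µM reference HDAC6 inhibitor; n = 3–4; one-way ANOVA vs vehicle.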"}, "[5]": {"test_system": "acetylated α-tubulin", "experiment": "α-Tubulin acetylation in N2a cells", "assay_type": "cell-based", "settings": "compared to vehicle"}, "[6]": {"test_system": "acetylated histone 3", "experiment": "Histone acetylation in N2a cells", "assay_type": "cell-based", "settings": "compared to vehicle", "procedure,_shortened": "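N2a cells treated at 1 µM or 10 nM; reference HDAC inhibitors served as positive controls. Histones extracted by kit; protein by micro BCA. Samples denatured in reducing buffer at 95 °C for 5 min and blotted to PVDF. Blocked in 5% BSA/TBST 1 h at RT; primaries overnight: acetyl-H3 K9+K14 1:1000, histone 4 1:1000. Ratios normalized to vehicle; n = 4; one-way ANOVA vs vehicle.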"}, "[7]": {"target": "T1, HDAC6 (Homo sapiens, UniProt Q9UBN7)", "T1 sequence (Q9UBN7 1-1215)": "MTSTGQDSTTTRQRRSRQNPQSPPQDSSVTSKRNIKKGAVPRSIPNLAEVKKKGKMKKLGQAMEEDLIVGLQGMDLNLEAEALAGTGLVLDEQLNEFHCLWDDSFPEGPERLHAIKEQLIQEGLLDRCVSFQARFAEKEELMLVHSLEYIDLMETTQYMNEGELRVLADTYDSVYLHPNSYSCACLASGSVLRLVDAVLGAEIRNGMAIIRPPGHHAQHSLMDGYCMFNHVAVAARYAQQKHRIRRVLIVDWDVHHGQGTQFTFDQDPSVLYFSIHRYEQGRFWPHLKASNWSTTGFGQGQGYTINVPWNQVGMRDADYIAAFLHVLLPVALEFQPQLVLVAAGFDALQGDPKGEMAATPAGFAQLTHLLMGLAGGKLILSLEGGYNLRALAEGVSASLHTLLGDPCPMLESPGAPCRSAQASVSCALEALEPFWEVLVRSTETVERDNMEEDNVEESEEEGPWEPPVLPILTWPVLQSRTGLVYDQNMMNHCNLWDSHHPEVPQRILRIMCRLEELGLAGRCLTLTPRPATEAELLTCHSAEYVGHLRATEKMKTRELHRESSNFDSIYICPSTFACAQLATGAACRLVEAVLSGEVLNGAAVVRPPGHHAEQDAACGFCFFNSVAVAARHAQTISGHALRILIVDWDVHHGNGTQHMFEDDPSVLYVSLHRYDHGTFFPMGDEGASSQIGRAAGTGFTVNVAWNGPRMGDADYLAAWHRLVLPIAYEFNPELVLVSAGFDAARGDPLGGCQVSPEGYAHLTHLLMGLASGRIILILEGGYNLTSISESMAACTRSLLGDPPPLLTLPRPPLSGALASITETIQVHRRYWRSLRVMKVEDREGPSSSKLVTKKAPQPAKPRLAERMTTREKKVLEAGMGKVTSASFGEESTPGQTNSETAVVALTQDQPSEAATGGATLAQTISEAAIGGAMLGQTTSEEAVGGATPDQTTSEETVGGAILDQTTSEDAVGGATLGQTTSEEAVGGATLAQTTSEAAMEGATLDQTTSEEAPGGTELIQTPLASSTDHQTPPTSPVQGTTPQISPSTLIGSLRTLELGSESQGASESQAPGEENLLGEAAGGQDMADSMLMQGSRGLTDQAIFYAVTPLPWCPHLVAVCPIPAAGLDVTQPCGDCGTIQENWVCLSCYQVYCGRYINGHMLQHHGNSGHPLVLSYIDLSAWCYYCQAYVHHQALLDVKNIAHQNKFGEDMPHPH", "experiment": "HDAC1–11 enzyme assays", "assay_type": "biochemical", "settings": "for HDAC6 activity (in words): Figure 1a, compared with phenylhydroxamate 1"}, "[8]": {"test_system": "HDAC6", "settings": "cited from earlier work; for activity against HDAC6 (in words) / selectivity over HDAC1 (in words): Figure 1a"}, "[9]": {"test_system": "class IIa isoforms", "experiment": "HDAC1–11 enzyme assays", "assay_type": "biochemical, human", "settings": "Figure 2b and c", "procedure,_shortened": "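Human full-length recombinant HDAC4, 5, 7 and 9 with fluorogenic Ac-LGK(TFA)-AMC substrate. Enzyme–compound preincubation 5–10 min, then 2 h at 30 °C. Developer added; fluorescence read at plateau. 10-dose, 3-fold dilutions from 30 µM, in duplicate. IC50 from sigmoidal fit.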"}, "[10]": {"settings": "cited from earlier work"}, "[11]": {"experiment": "Brain/plasma pilot PK studies of TubA", "assay_type": "in vivo", "settings": "IV administration, WT mice"}}}
{"molecule": "CN(C)c1ccc(Cc2ccc(C(=O)NO)cc2)cc1", "note": "[Compound 7, 4-[4-(Dimethylamino)benzyl]-N-hydroxybenzamide]", "values": [{"measurement": "efflux ratio", "setting": "[1]", "result": 0.63}, {"measurement": "efflux ratio at 2 h", "setting": "[2]", "result": "< 1"}, {"measurement": "Papp A→B at 2 h", "setting": "[3]", "result": 17.6, "unit": "×10⁻⁶ cm/s"}, {"measurement": "Papp B→A at 2 h", "setting": "[3]", "result": 11, "unit": "×10⁻⁶ cm/s"}, {"measurement": "concentration at which acetylated α-tubulin levels are elevated", "setting": "[4]", "result": 10, "unit": "µM"}]}
{"molecule": "CC(/C=C/C(=O)NO)=C\\[C@@H](C)C(=O)c1ccc(N(C)C)cc1", "note": "[TSA, Trichostatin A, reference compound]", "values": [{"measurement": "ratio of acetylated α-tubulin to α-tubulin", "setting": "[5]", "result": "increased levels of both acetylated α-tubulin and acetylated histone H3 significantly"}, {"measurement": "levels of acetylated histone 3 to histone 4", "setting": "[6]", "result": "increased levels of both acetylated α-tubulin and acetylated histone H3 significantly"}]}
{"molecule": "O=C(NO)c1ccc(CN2CCCC2)cc1", "note": "[Compound 3, N-Hydroxy-4-(pyrrolidin-1-ylmethyl)benzamide]", "values": [{"measurement": "HDAC6 activity (in words)", "setting": "[7]", "result": "reduced HDAC6 activity"}]}
{"molecule": "O=C(NO)c1ccc(Cn2cccc2)cc1", "note": "[Compound 4, 4-(1-Pyrrolylmethyl)-N-hydroxybenzamide]", "values": [{"measurement": "activity against HDAC6 (in words)", "setting": "[8]", "result": "nanomolar activity"}, {"measurement": "selectivity over HDAC1 (in words)", "setting": "[8]", "result": "high selectivity"}]}
{"molecule": "O=C(NO)c1ccc(Cn2ccc3ccccc32)cc1", "note": "[Compound 5, 4-(1-Indolylmethyl)-N-hydroxybenzamide]", "values": [{"measurement": "activity against HDAC6 (in words)", "setting": "[8]", "result": "nanomolar activity"}, {"measurement": "selectivity over HDAC1 (in words)", "setting": "[8]", "result": "high selectivity"}]}
{"molecule": "Cc1nc2ccccc2n1Cc1ccc(C(=O)NO)cc1F", "note": "[Compound 9, 3-Fluoro-N-hydroxy-4-[(2-methyl-1-benzimidazolyl)methyl]-benzamide]", "values": [{"measurement": "activity against the class IIa isoforms (in words)", "setting": "[9]", "result": "strong activity"}, {"measurement": "efflux ratio", "setting": "[1]", "result": 4.23}, {"measurement": "efflux ratio at 2 h", "setting": "[2]", "result": "> 2.5"}, {"measurement": "Papp A→B at 2 h", "setting": "[3]", "result": 3.89, "unit": "×10⁻⁶ cm/s"}, {"measurement": "Papp B→A at 2 h", "setting": "[3]", "result": 13.2, "unit": "×10⁻⁶ cm/s"}]}
{"molecule": "O=C(NO)c1ccccc1", "note": "[Compound 1, phenylhydroxamate, reference compound]", "values": [{"measurement": "selectivity over class I HDACs", "setting": "[8]", "result": "more than 10 fold"}, {"measurement": "IC50", "setting": "[8]; read-out: IC50 against HDAC6", "result": 0.115, "unit": "µM"}]}
{"molecule": "Cc1nc2ccc(F)cc2n1Cc1ccc(C(=O)NO)cc1", "note": "[Compound 8, 4-[(6-Fluoro-2-methyl-1-benzimidazolyl)methyl]-N-hydroxybenzamide]", "values": [{"measurement": "activity against the class IIa isoforms (in words)", "setting": "[9]", "result": "strong activity"}, {"measurement": "efflux ratio", "setting": "[1]", "result": 3.23}, {"measurement": "efflux ratio at 2 h", "setting": "[2]", "result": "> 2.5"}, {"measurement": "Papp A→B at 2 h", "setting": "[3]", "result": 4.44, "unit": "×10⁻⁶ cm/s"}, {"measurement": "Papp B→A at 2 h", "setting": "[3]", "result": 13.4, "unit": "×10⁻⁶ cm/s"}]}
{"molecule": "Cn1c(NCc2ccc(C(=O)NO)cc2)nc2ccccc21", "note": "[Compound 12, N-Hydroxy-4-[[(1-methyl-1H-benz[d]imidazol-2-yl)amino]-methyl]benzamide]", "values": [{"measurement": "efflux ratio", "setting": "[1]", "result": 2.95}, {"measurement": "efflux ratio at 2 h", "setting": "[2]", "result": "> 2.5"}, {"measurement": "Papp A→B at 2 h", "setting": "[3]", "result": 0.66, "unit": "×10⁻⁶ cm/s"}, {"measurement": "Papp B→A at 2 h", "setting": "[3]", "result": 2.05, "unit": "×10⁻⁶ cm/s"}]}
{"molecule": "CCN(CC)Cc1ccc(C(=O)NO)cc1", "note": "[Compound 2, 4-[(Diethylamino)methyl]-N-hydroxybenzamide]", "values": [{"measurement": "HDAC6 activity (in words)", "setting": "[7]", "result": "reduced HDAC6 activity"}]}
{"molecule": "O=C(NO)c1ccc(Cn2cccn2)cc1", "note": "[Compound 6, 4-(1-Pyrazolylmethyl)-N-hydroxybenzamide]", "values": [{"measurement": "Papp(A−B)", "setting": "[1]", "result": "7.35 10^−6, cm/s"}, {"measurement": "Papp(B−A)", "setting": "[1]", "result": "5.24 10^−6, cm/s"}, {"measurement": "efflux ratio", "setting": "[1]", "result": 0.70}, {"measurement": "concentration at which acetylated α-tubulin levels are elevated", "setting": "[4]", "result": 10, "unit": "µM"}]}
{"molecule": "CN1CCc2c(c3ccccc3n2Cc2ccc(C(=O)NO)cc2)C1", "note": "[TubA, tubastatin A, reference compound]", "values": [{"measurement": "AUCbrain/AUCplasma", "setting": "[10]", "result": 0.18}, {"measurement": "efflux ratio", "setting": "[1]", "result": 9.83}, {"measurement": "Papp A→B at 2 h", "setting": "[3]", "result": 2, "unit": "×10⁻⁶ cm/s"}, {"measurement": "Papp B→A at 2 h", "setting": "[3]", "result": 19.7, "unit": "×10⁻⁶ cm/s"}, {"measurement": "selectivity against HDAC8 (in words)", "setting": "[7]; Figure 2b and c", "result": "poorer selectivity"}, {"measurement": "selectivity against the class I HDACs 1, 2, and 3 (in words)", "setting": "[7]; Figure 2b and c", "result": "high selectivity"}, {"measurement": "brain/plasma ratio", "setting": "[11]; 8 min", "result": 0.15}, {"measurement": "brain/plasma ratio", "setting": "[11]; 60 min", "result": 0.86}]}
{"molecule": "O=C(NO)c1ccc(CN2CCc3ccc(F)cc32)cc1", "note": "[Compound 11, 4-[(6-Fluoroindolin-1-yl)methyl]-N-hydroxybenzamide]", "values": [{"measurement": "efflux ratio", "setting": "[1]", "result": 1.05}, {"measurement": "efflux ratio at 2 h", "setting": "[2]", "result": "< 1"}, {"measurement": "Papp A→B at 2 h", "setting": "[3]", "result": 10.5, "unit": "×10⁻⁶ cm/s"}, {"measurement": "Papp B→A at 2 h", "setting": "[3]", "result": 11.1, "unit": "×10⁻⁶ cm/s"}, {"measurement": "concentration at which acetylated α-tubulin levels are elevated", "setting": "[4]", "result": 1, "unit": "µM"}]}
{"molecule": "O=C(NO)c1ccc(CN2CCc3ccc(Cl)cc32)cc1", "note": "[Compound 10, 4-[(6-Chloroindolin-1-yl)methyl]-N-hydroxybenzamide]", "values": [{"measurement": "efflux ratio", "setting": "[1]", "result": 0.62}, {"measurement": "efflux ratio at 2 h", "setting": "[2]", "result": "< 1"}, {"measurement": "Papp A→B at 2 h", "setting": "[3]", "result": 9.14, "unit": "×10⁻⁶ cm/s"}, {"measurement": "Papp B→A at 2 h", "setting": "[3]", "result": 5.54, "unit": "×10⁻⁶ cm/s"}, {"measurement": "concentration at which acetylated α-tubulin levels are elevated", "setting": "[4]", "result": 1, "unit": "µM"}]}
